# Bioassay records deposited in PubChem BioAssay by several laboratories.
# Only some compounds are listed: those with a hit (about 2.2% of all), similar ones and a draw of the others.
# VIM-2 inh = VIM-2 metallo-beta-lactamase inhibitors, primary screen, biochemical, epi-absorbance readout, Pseudomonas aeruginosa enzyme; purified VIM-2, nitrocefin hydrolysis, epi-absorbance fluorescence; actives 0.89% (n = 290,000); inhibition, % at 5.6 µM;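 active means inhibition above the mean of all tested compounds plus 3 SD, cutoff set per screening run, cut at about 7.5% in these data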;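 further: red hydrolysis product quenches plate fluorescence so inhibitors raise well fluorescence; 0% = enzyme with DMSO and 100% = DMSO without enzyme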
# PABP polyA inh = PABP poly(A) RNA binding inhibitors, primary screen, biochemical, fluorescence polarization, uHTS | Polyadenylate-binding protein 1 (Homo sapiens), P11940 | calls only at 35 µM | actives 1% (n = 290,000);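 further: calls also rest on retests at 20 µM and on dose response follow-up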
# MLLE-PAM2 inh = inhibitors of PABP1 MLLE–PAM2 peptide binding, primary screen, biochemical, fluorescence polarization, FITC-PAM2, GST-MLLE | actives 0.36% (n = 360,000) | Polyadenylate-binding protein 1 (Homo sapiens), P11940 | AID 588489, 2011 | inhibition, % at 20 µM; in the data active means inhibition above about 35%, passing the limit was not always enough;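 further: plate controls were DMSO wells with GST-MLLE for no effect and wells lacking GST-MLLE protein for full effect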
# eIF4H inh = human eIF4H binding inhibitors, primary screen, translation initiation inhibitor project, biochemical, uHTS, fluorescence polarization; Eukaryotic translation initiation factor 4H (Homo sapiens), Q15056; eIF4H fluorescence polarization binding assay; AID 2012, 2009; inhibition, % at 35 µM; actives 0.94% (n = 290,000);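 further: calls also rest on retests at 20 µM and on dose response follow-up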
# IMP-1 inhibitor = IMP-1 metallo-beta-lactamase inhibitors, primary screen, biochemical, epi-absorbance readout, Pseudomonas aeruginosa enzyme; actives 0.45% (n = 290,000); purified IMP-1, nitrocefin hydrolysis, epi-absorbance fluorescence; inhibition, % at 5.6 µM; AID 1556, 2009;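 active means inhibition above the mean plus 3 SD of all compounds in the same screening run, cut at about 4.5% in these data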;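 further: 0% = IMP-1 with DMSO and 100% = DMSO wells lacking enzyme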
#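 system = purified recombinant IMP-1 beta-lactamase | amount = 0.2 nM IMP-1, as dispensed | medium = HEPES buffer pH 7.1 with ZnSO4 and Brij 35 | times = 25 °C, 15 min preincubation, 25 min reaction | detection = plate fluorescence quenching by hydrolysis product, ex 480/em 530 nm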
# * marks the source's active call; other numbers are inactive results; i = inactive; ? = inconclusive; · = no result given; + = active, no number. Unless noted, how the calls were made is not given here.
SMILES,VIM-2 inh,PABP polyA inh,MLLE-PAM2 inh,eIF4H inh,IMP-1 inhibitor
O=C1NC[C@H](c2ccccc2)N(CCC23CC4CC(CC(C4)C2)C3)C1=O,·,·,1.8,·,·
COc1ccc2c(c1OC)C(=O)OC2,0.3,i,-5.8,2.0,-0.2
CC(=O)c1cccc(NC(=S)NC(=O)c2ccccc2Cl)c1,-4.5,i,21.9,-8.6,-4.3
COc1ccccc1CNC(=O)CSC1=NCCS1,-1.8,i,41.2*,-7.5,-0.3
CSc1ccc(/C=C/C(=O)N2CCN(c3ccccn3)CC2)cc1,-2.0,i,-4.0,-14.0,-3.7
O=C(Nc1ccc([N+](=O)[O-])cn1)c1ccc(Br)o1,-3.1,i,-7.8,-5.7,-2.3
CC(C)(C)c1ccc(C2=CC(c3ccccc3F)n3ncnc3N2)cc1 (stereo unspecified),·,·,-2.2,·,·
COc1ccc(-c2ccc(SCC(=O)Nc3nnc(C)s3)nn2)cc1,-3.5,+,-6.8,54.8*,-2.3
O=[N+]([O-])c1cc(/C=N\Nc2nc(-c3ccccc3)cs2)ccc1O,-4.9,i,-3.5,-2.0,-3.9
O=C1NC(N2CCOCC2)=N/C1=C/c1ccc2c(c1)OCO2,-1.2,i,-10.1,-8.6,-3.0
O=C(CSC1=NCCS1)Nc1ccccc1F,1.4,i,42.8*,-0.7,-0.3
COc1ccc(/C=C(\NC(=O)c2ccccc2)C(=O)N/N=C/c2ccncc2)cc1,-1.2,i,9.9,-1.0,-2.3
C=CCn1c(=O)[nH]c(=O)c2c(N)c(C(=O)c3ccc(OC)cc3)sc21,·,·,-1.9,·,·
COCCn1c(C)cc(C(=O)CSc2nnc(-c3cccnc3)n2-c2ccccc2F)c1C,0.3,+,-59.6,129.7,-2.9
CCOc1cccc2cc(C(=O)N3CCOCC3)c(=O)oc12,-0.1,i,9.3,1.1,-2.6
CCN(CC)c1ccc2cc(C(=O)Nc3ccccn3)c(=O)oc2c1,-1.4,+,16.3,121.7*,-3.3
O=c1c2ccccc2n2c(-c3ccc(F)cc3)nnc2n1Cc1ccccc1,0.8,+,-14.5,52.8*,-3.6
CNC(=O)c1c(NC(=O)c2cccc(N3C(=O)CCC3=O)c2)sc2c1CCC2,3.6,i,5.0,10.9,1.1
N#CCCC(CCC#N)(CCC#N)c1cc[n+](CCc2ccccn2)cc1,·,·,-3.8,·,·
NC(=O)COC(=O)c1ccc(-c2ccccc2)cc1,-0.4,i,-7.0,-4.3,-1.7
CN(C)CCN1C(=O)c2cccc3cc([N+](=O)[O-])cc(c23)C1=O,·,·,81.4*,·,·
CCCCC1=CC2=C(c3ccco3)C(=O)C(C)(OC(=O)c3ccc(OC)cc3)C(=O)C2=CN1Cc1ccccc1 (stereo unspecified),·,+,4.1,68.5,·
N#C/C(=C\c1ccc(OCc2ccc(Br)cc2)cc1)C(=O)Nc1cccc(C(=O)O)c1,-5.1,i,8.6,4.5,6.3*
O=C(Sc1cccc2cccnc12)c1ccccc1Br,-3.6,i,36.9*,-5.7,-3.5
C=CCCCCCCCC(=O)OC,-3.4,i,4.9,-3.9,-2.9
SMILES,VIM-2 inh,PABP polyA inh,MLLE-PAM2 inh,eIF4H inh,IMP-1 inhibitor
COc1cccc(N(CC(=O)NCC2CCCO2)C(=O)CCC(=O)Nc2nccs2)c1 (stereo unspecified),-1.4,i,3.1,-12.2,-2.5
Cc1ccc(C)c(NC(=S)NC(NC(=O)OCc2ccccc2)C(Cl)(Cl)Cl)c1 (stereo unspecified),0.1,i,-4.2,-5.8,-1.8
COc1ccc(OC)c(-c2cc(C(=O)NCc3ccc(Cl)cc3)no2)c1,-1.5,i,11.9,-1.9,-3.4
Cc1ccc(C)c(N2CCN(C(=O)c3ccc(NC4=NC5CS(=O)(=O)CC5S4)cc3)CC2)c1 (stereo unspecified),-3.0,i,-110.7,1.0,-1.3
CCCCNC(=O)CS(=O)Cc1nc(-c2cccs2)oc1C (stereo unspecified),-1.1,i,26.1,6.3,6.1*
Cc1ccc(-c2nn3c(C)nnc3c3ccccc23)cc1S(=O)(=O)NC(C)c1ccccc1 (stereo unspecified),6.4,i,8.0,-1.3,0.7
Cc1c(C)c2cccnc2c2ncccc12,·,·,2.3,·,·
CC(=O)Nc1ccc(Nc2c3c4c(cccc4n(C)c2=O)C(=O)c2ccccc2-3)cc1,-1.4,i,190.5,?,0.0
Fc1ccc(CSc2ccc(-c3ccco3)nn2)cc1,-3.7,+,3.7,?,-2.9
CCC(C)C(=O)N1c2ccccc2C(=C2SC(C(=O)OC)=C(C(=O)OC)S2)C(=S)C1(C)C (stereo unspecified),1.5,i,46.0*,-8.2,-3.4
COc1cc(OC)cc(-c2n[nH]c(=S)n2-c2ccc3c(c2)OCCO3)c1,8.1*,i,3.6,-1.5,-4.7
COc1cccc(-c2nc(CS(=O)(=O)CC(=O)Nc3ccccc3Cl)c(C)o2)c1,1.0,i,-10.5,-14.5,-0.2
COC(=O)c1[nH]c2ccc(C)cc2c1NC(=O)CCN1CCN(C2CCCCC2)CC1,-3.4,i,·,2.4,-0.8
CCc1nnc(NC(=O)C2CCCCN2S(=O)(=O)c2ccccc2)s1 (stereo unspecified),5.3,i,3.7,1.8,1.1
COc1cccc(CNC(=O)[C@H](C)NC(=O)N2CC(=O)Nc3ccccc32)c1,·,·,-1.9,·,·
O=C(COc1ccc(S(=O)(=O)N2CCOCC2)cc1Cl)N1CCCC1,-0.9,i,-4.3,-12.1,-4.5
O=C1C=C(NNC(=O)c2cccnc2)CC(c2ccco2)C1 (stereo unspecified),0.7,i,44.7*,?,-1.0
CC(C)(C)c1ccc(C(=O)Nc2ccc(S(N)(=O)=O)cc2)cc1,-1.5,+,6.5,61.6*,-1.3
CCn1c(N2CCN(Cc3ccc([N+](=O)[O-])cc3)CC2)nc2ccccc21,-0.9,i,6.2,-6.1,23.4*
CCn1nccc1C(=O)Nc1cccc(C)c1C,-1.4,i,6.2,-4.4,17.3*
Cc1ccccc1NC(=O)CSc1nnc(-c2ccco2)c(-c2ccco2)n1,-0.7,+,20.8,98.8*,-1.3
N#Cc1nc(-c2ccc(F)cc2)oc1N1CCC(C(N)=O)CC1,-2.4,i,3.2,-4.9,-1.6
O=C(Nc1cccc(-c2ccc3nncn3n2)c1)C(F)(F)F,8.0*,i,4.1,-12.0,-4.1
O=[N+]([O-])c1cccc(NC(=S)N2CCc3ccccc32)c1,0.0,i,-67.6,-2.0,0.1
